Shown are actives, neighbours in structure and some others; about 3.2% of the full set was active somewhere.
Pemphigus Ab inh: inhibitors of pemphigus antibody binding to human desmoglein-3 | binding (percent of control), % at 10 µM | P32926 | DSG3-coupled beads, scFv-anti-DSG3-GFP binding, flow cytometry; active compounds read low | 310,000 tested, 0.48% active;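 active = binding more than 3 SD below its plate's average and above zero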;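 also: hits lower antibody fragment binding to DSG3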
UBC13 polyUb: blocks human UBC13 polyubiquitin chain formation; P61088; TR-FRET; inhibition, % at 20 µM; 330,000 tested, 0.47% active; AID 485273; in the data active = inhibition above about 45%, passing the limit was not always enough
MEKK2 mut-MEK5: signal of MEK5 binding to mutant human MEKK2 PB1 domain; bead flow cytometry, Alexa488-MEK5 binding to MEKK2 mutant; percent response, % at 10 µM; 290,000 tested, 0.35% active; AID 1530; in the data active = percent response above about 24%, passing the limit was not always enough
MEKK2 WT-MEK5: raises or lowers MEK5 binding to wildtype human MEKK2 PB1 domain; bead flow cytometry, Alexa488-MEK5 binding to MEKK2 WT; actives lie on both sides; AID 1531; 290,000 tested, 1.1% active; binding response (% of control), % at 10 µM; in the data active = binding response below about 67% or above about 130%
Apaf-1 inh: blocks human Apaf-1 apoptosome activity. reconstituted apoptosome caspase-3 activity, DEVD-Rh110 fluorescence. inhibition, % at 20 µM. 330,000 tested, 0.71% active; active = inhibition of at least 40% at 20 µM;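 also: plate controls were DMSO wells for no effect and DEVD-CHO caspase inhibitor wells for full effect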
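Assay system – apoptosome proteins · Medium – Hepes buffer, pH 7.5 · Also added – cytochrome c with DEVD-Rh110 · Timing – 30 min compound preincubation, 50 min activation, room temperature · Detection – Rh110 fluorescence, excitation 480 nm, emission 540 nm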
MEKK3 PB1 HTS: MEKK3-MEK5 PB1 interaction, increase or decrease. AID 1529. Q99759. bead-based flow cytometry, Alexa488-MEK5 binding to MEKK3; actives lie on both sides; 0 = blocked by unlabeled MEK5, 100 = vehicle. binding response (% of control), % at 10 µM. 290,000 tested, 1.4% active;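 active = binding response more than 3 SD above or below the average of its plate-row segment, actives on both sides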;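 also: Alexa488 bead fluorescence after subtracting the streptavidin-only scavenger bead signal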
Target sequence (Q99759 whole entry, looked up): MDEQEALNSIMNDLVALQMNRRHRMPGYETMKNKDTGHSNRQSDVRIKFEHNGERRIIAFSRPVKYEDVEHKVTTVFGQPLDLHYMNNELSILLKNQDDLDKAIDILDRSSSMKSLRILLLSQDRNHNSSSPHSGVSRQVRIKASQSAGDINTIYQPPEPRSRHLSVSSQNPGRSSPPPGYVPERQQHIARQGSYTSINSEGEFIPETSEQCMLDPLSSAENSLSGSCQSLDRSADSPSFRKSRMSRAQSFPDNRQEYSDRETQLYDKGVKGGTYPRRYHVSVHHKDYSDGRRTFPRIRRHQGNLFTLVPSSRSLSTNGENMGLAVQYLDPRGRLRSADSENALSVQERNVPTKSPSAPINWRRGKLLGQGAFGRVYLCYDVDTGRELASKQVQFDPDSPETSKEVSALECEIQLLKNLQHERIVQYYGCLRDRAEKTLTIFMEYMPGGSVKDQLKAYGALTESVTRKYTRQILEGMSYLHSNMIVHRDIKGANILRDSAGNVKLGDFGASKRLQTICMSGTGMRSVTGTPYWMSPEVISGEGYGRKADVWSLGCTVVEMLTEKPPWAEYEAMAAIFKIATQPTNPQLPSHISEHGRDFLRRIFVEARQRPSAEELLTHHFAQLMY
Apaf-1 inh conf2: confirmation of Apaf-1 inhibitors; shares compounds with Apaf-1 inh; reconstituted apoptosome, caspase-3 DEVD-Rh110 fluorescence; inhibition, % at 20 µM; 1,800 tested, 25% active; AID 504614;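 active = mean inhibition of at least 40% at 20 µM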;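 also: plate controls were DMSO wells for no effect and DEVD-CHO caspase inhibitor control wells for full effect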
Rh110 quench: counter-screen for Apaf-1 inhibitors: fluorescence interference. activation (fluorescence interference), % at 20 µM. shares compounds with Apaf-1 inh. Rh110 fluorescence interference, quenched caspase reaction. AID 504615. 1,800 tested, under 10 active;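 active = signal rise of 40% or more at 20 µM, treated as a fluorescence artifact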
Fluor interf inh: shows fluorescence interference in the Apaf-1 inhibitor assay format; shares compounds with Apaf-1 inh; fluorescence interference counterscreen, Apaf-1 assay format; IC50, µM; 460 tested, under 10 active; AID 588538; call rule not given here
Numbers without * were called inactive; ? = inconclusive; nt = no result shown.

SMILES	Pemphigus Ab inh	UBC13 polyUb	MEKK2 mut-MEK5	MEKK2 WT-MEK5	Apaf-1 inh	MEKK3 PB1 HTS	Apaf-1 inh conf2	Rh110 quench	others
COC1=C(Nc2ccccc2)C(=O)c2ccccc2C1=O	97	-166	-3	78	61*	74	26	9
O=C(NC1CCC1)C1CCC(=O)N(Cc2ccc(Cl)cc2)C1 (stereo unspecified)	103	nt	nt	nt	nt	nt	nt	nt
COc1ccc(OC)c(NC(=O)CN2C(=O)C(C)N(c3ccc(C)cc3)C2=O)c1 (stereo unspecified)	105	-3	nt	nt	14	nt	nt	nt
CCCn1c(CN2CCN(C(=O)OCC)CC2)nc2cc(NC(=O)CC)ccc21	108	-2	5	107	7	102	nt	nt
Cc1ccccc1NCCC(=O)Nc1ccc(Cl)cc1	111	6	-2	100	8	101	nt	nt
COc1ccc(S(=O)(=O)N2CCOc3ccccc32)cc1	110	7	5	100	6	106	nt	nt
c1cc2c3c(cccc3c1)NC1(CCC3(CC1)Nc1cccc4cccc(c14)N3)N2	86	-36	7	98	40*	100	45*	8	Fluor interf inh=>100
Cc1ccc(C)c(S(=O)(=O)NCc2cccnc2)c1	126	-4	-2	99	2	98	nt	nt
C/C(=N\NC(=O)c1ccc(OC2CCCC2)cc1)c1ccc(O)cc1	nt	-4	3	103	6	101	nt	nt
Cc1cc2c(=O)n(CC(=O)N3CCN(c4ccccc4)CC3)cnc2s1	nt	-4	3	105	11	105	nt	nt
O=C1C(Nc2cccc(O)c2)=C(N2CCCCC2)C(=O)c2ccccc21	122	-76	-3	91	88*	98	91*	0	Fluor interf inh=>100
COCCn1c(N)c(C#N)c2nc3ccccc3nc21	100	-3	0	98	52*	92	15	5
COc1ccc(C(=O)NCc2ccc(-c3nc4ccccc4s3)cc2)cc1	94	9	3	100	-7	105	nt	nt
CC(=O)c1cccc(NC(=O)CSc2ccc(-c3ccco3)nn2)c1	113	-5	12	114	45*	108	7	6
CCC(C)n1c(NC(=O)c2ccccc2)c(C#N)c2nc3ccccc3nc21 (stereo unspecified)	nt	-41	2	83	93*	96	33	9
CC(=O)NS(=O)(=O)c1ccc(NS(=O)(=O)c2ccc(F)cc2)cc1	110	-2	-4	100	8	97	nt	nt
COc1ccc(C(=O)c2c3ccccc3[n+]([O-])n2CCCN)cc1	98	-12	nt	nt	8	nt	nt	nt
COc1ccc(C2CC(=O)N3CN(c4ccc(C)c(Cl)c4)CSC3=C2C#N)cc1 (stereo unspecified)	101	-17	6	104	47*	112	8	0
Cn1c(SCC(=O)Nc2ccc3c(c2)OCCO3)nnc1-c1ccncc1	117	-6	-8	96	11	98	nt	nt
COc1ccc(C(=O)N/C(=C/c2cccs2)C(=O)N2CCN(C)CC2)cc1	104	nt	nt	nt	nt	nt	nt	nt
Cc1ccc(OCc2nc(-c3cccs3)no2)c([N+](=O)[O-])c1	111	-5	-2	103	11	98	nt	nt
CC(=O)N1CCN(C(=S)Nc2ccc(SC(F)F)cc2)CC1	106	-8	2	102	96*	98	14	11
Cc1ccccc1N=Cc1cccc(O)c1O	100	-12	-2	93	74*	90	9	4
O=C1C=C(C2OC(CO)C(O)C2O)C(=O)N1 (stereo unspecified)	98	nt	nt	nt	nt	nt	nt	nt
Cn1c(CN2CCCC2)nc2cc(NC(=O)COc3ccccc3)ccc21	85	2	0	105	53*	103	20	3
SMILES	Pemphigus Ab inh	UBC13 polyUb	MEKK2 mut-MEK5	MEKK2 WT-MEK5	Apaf-1 inh	MEKK3 PB1 HTS	Apaf-1 inh conf2	Rh110 quench	others
Cc1ccc(S(=O)(=O)Nc2ccc3c(c2)CC(=O)N([C@H](C)CO)C[C@@H](C)[C@H](CN(C)Cc2ccc(-c4ccccc4)cc2)O3)cc1	96	12	nt	nt	41*	nt	-2	7
CC(=O)Nc1c(S(=O)(=O)c2ccccc2)c2nc3ccccc3nc2n1Cc1ccccc1	91	3	5	103	60*	103	10	-7
O=C(CSc1nc(=O)n2ccccc2n1)NCc1ccccc1Cl	?	-3	nt	nt	48*	nt	-6	-1
Cc1cc(C)c(C(N)=O)c(Nc2cccc3ccccc23)n1	nt	-94	4	110	96*	115	12	3
COc1cc(/C=C/C(=O)Nc2ccc(C(C)=O)cc2)cc(OC)c1OC	104	-2	-1	92	0	88	nt	nt
COc1nc(N/N=C/c2ccc(-c3ccccc3[N+](=O)[O-])o2)nc(N2CCOCC2)n1	102	-53	-1	100	54*	98	26	7
COCCOc1cc(NCc2ccccc2)c2ncn(C(C)C)c2c1	105	-7	nt	nt	68*	nt	29	1
Cc1cc(OC(=O)c2ccccc2)n(CCC#N)n1	108	6	1	97	43*	99	11	-3
CCc1ccc(OCC(=O)N/N=C2\CC(=O)c3ccccc32)cc1	97	-10	-6	93	84*	95	54*	10	Fluor interf inh=>100
COc1cc(Cn2c(N)c(C#N)c3nc4ccccc4nc32)cc(OC)c1	103	22	nt	nt	58*	nt	18	4
COc1cc(C2C(C#N)=C(N)N(c3ccc(F)cc3)C3=C2S(=O)(=O)CC3)ccc1O (stereo unspecified)	114	-10	-7	95	-1	100	nt	nt
CCOc1cccc2cc(C(=O)NCc3ccc(C)cc3)c(=N)oc12	nt	-7	7	113	33	104	nt	nt
